Results taken from ChEMBL document CHEMBL3813648, “Synthesis and evaluation of antioxidant phenolic diaryl hydrazones as potent antiangiogenic agents in atherosclerosis” (Bioorg Med Chem, 2016).
Active and inactive are the calls of the source. The calls are words filed in the database; no cut-off is given here.

How the values were obtained:
[1] = Antioxidant activity assessed as inhibition of DPPH free radical scavenging activity after 60 mins by UV-Visible spectrophotometry; assay type: physicochemical
Method in brief: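 Reduction of ethanolic DPPH radical read by absorbance at 517 nm at 0 and after 60 min at room temperature. I% = 100×(A0−A60)/A0. IC50 is the concentration giving 50% radical inhibition. Run in triplicate, mean ± SEM; Trolox reference.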

[2] = Antioxidant activity in HMEC1 assessed as inhibition of cell induced LDL oxidation by measuring TBARS level at 1 uM relative to control; assay type: functional, Homo sapiens, HMEC-1; set-up: scale not given: the % may be the effect or the level left
Method in brief: (§1)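 HMEC-1 (passage 30-36) in serum-free RPMI 1640 with native human LDL (100 µg apoB/mL). Agent added with the LDL in DMSO (0.1% final), 14 h at 37 °C. TBARS measured in the medium and expressed as % of LDL-plus-vehicle control; Trolox reference. Mean ± SEM of 4 experiments.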

[3] = Antioxidant activity in HMEC1 assessed as inhibition of cell induced LDL oxidation by measuring TBARS level at 10 uM relative to control; assay type: functional, Homo sapiens, HMEC-1; set-up: scale not given: the % may be the effect or the level left; method in brief: as §1
[4] = Cytotoxicity against HMEC1 assessed as cell viability at 1 uM after 24 hrs by MTT assay in absence of oxidized LDL; set-up: species or system HMEC-1; conditions: human, HMEC1 cells; read-out: Activity
[5] = Cytoprotective activity in HMEC1 assessed as inhibition of oxidized LDL induced toxicity measured as residual viability at 1 uM after 24 hrs by MTT assay (reference value: 20 +/- 5 %); assay type: functional, Homo sapiens, HMEC-1
[6] = Cytoprotective activity in HMEC1 assessed as inhibition of oxidized LDL induced toxicity measured as residual viability at 10 uM after 24 hrs by MTT assay (reference value: 20 +/- 5 %); assay type: functional, Homo sapiens, HMEC-1
[7] = system: HMEC-1; experiment: Antiangiogenic activity in HMEC1 assessed as inhibition of oxidized LDL induced tube formation at 10 uM after 18 hrs by calcein staining based fluorescence microscopy; assay type: functional; conditions: Homo sapiens
Method in brief: (§2)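 HMEC-1 (passage 30-36, serum-starved 24 h) seeded at 30,000 cells/well on Matrigel. Grown 18 h at 37 °C in MCDB-131 with UV-C mildly oxidized LDL (20 µg/mL) ± agent (10 µM). Controls were 0.1% FBS (negative) and 2.5% FBS (positive). Calcein stain (1 µM, 30 min), then fluorescence microscopy. Linked cells counted as % of total cells; mean ± SEM, 4 experiments.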

[8] = system: HMEC-1; experiment: Inhibition of oxidized LDL induced intracellular ROS formation in HMEC1 at 10 uM preincubated for 30 to 40 mins followed by H2DCFDA-AM addition by fluorescence analysis; assay type: functional, cell-based; conditions: Homo sapiens
Method in brief: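 HMEC-1 given oxLDL (20 µg/mL) ± agent (10 µM) for 40 min. H2DCFDA-AM (5 µM final) added 30 min before the end, then cells washed three times with PBS. Homogenate fluorescence read at ex 495/em 520 nm as a ratio to unstimulated control. Mean ± SEM, 4 experiments.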

[9] = Cytotoxicity against HMEC1 assessed as cell viability at 10 uM after 24 hrs by MTT assay in absence of oxidized LDL; set-up: species or system HMEC-1; conditions: human, HMEC1 cells; read-out: Activity
[10] = Antioxidant activity assessed as inhibition of DPPH free radical scavenging activity by EPR spectrophotometry; assay type: physicochemical
Method in brief: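 DPPH radical scavenging measured by EPR spectroscopy instead of absorbance at 517 nm, used where staining prevented the absorbance reading; value given as IC50 for 50% DPPH radical inhibition.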

[11] = Antiangiogenic activity in HMEC1 assessed as inhibition of oxidized LDL induced tube formation measured as residual tube at 10 uM after 18 hrs by calcein staining based fluorescence microscopy; assay type: functional, Homo sapiens, HMEC-1; method in brief: as §2

Row | Compound | IC50 [1] [µM] | Activity [2] [%] | Activity [3] [%] | viability at 24 h, 1 µM [4] [%] | Activity [5] [%] | Activity [6] [%] | antiangiogenic activity (active/not active) [7] | ROS inhibition (active/not active) [8] | viability at 24 h, 10 µM [9] [%] | IC50 [10] [µM] | Activity [11] [%]
1 | COc1cc(/C=N/NC(=O)OCc2ccccc2)cc(Oc2cc(/C=N/NC(=O)OCc3ccccc3)cc(OC)c2O)c1O | 23.6 | 28 | 6 | 102 | 51 | 69 | inactive | inactive | 94 | – | –
2 | COc1cc(C=O)cc(-c2cc(C=O)cc(OC)c2O)c1O | 382 | 103 | 88 | 100 | 19 | 21 | – | – | 99 | – | –
3 | Cc1c(C)c2c(c(C)c1O)CCC(C)(C(=O)O)O2 (configuration not stated) [TROLOX] | 20.1 | 57 | 10 | 98 | 45 | 68 | Active | Active | 95 | 17.7 | 20
4 | COc1cc(/C=N/Nc2nc3ccccc3s2)cc(Oc2cc(/C=N/Nc3nc4ccccc4s3)cc(OC)c2O)c1O | 8.6 | 93 | 12 | 93 | 51 | 69 | Active | Active | 80 | – | –
5 | COc1cc(/C=N/NC(=O)c2ccncc2)cc(-c2cc(/C=N/NC(=O)c3ccncc3)cc(OC)c2O)c1O | 38.8 | 112 | 92 | 100 | 18 | 19 | – | – | 88 | – | –
6 | COc1cc(/C=N/NC(=O)c2ccncc2)cc(Oc2cc(/C=N/NC(=O)c3ccncc3)cc(OC)c2O)c1O | 21.5 | 100 | 88 | 95 | 42 | 66 | – | – | 92 | – | –
7 | COc1cc(/C=N/NC(=O)c2cc(C)n[nH]2)cc(Oc2cc(/C=N/NC(=O)c3cc(C)n[nH]3)cc(OC)c2O)c1O | 19.8 | 97 | 91 | 95 | 41 | 65 | – | – | 100 | – | –
8 | COc1cc(/C=N/N=c2/[nH]ncc3ccccc23)cc(Oc2cc(/C=N/N=c3/[nH]ncc4ccccc34)cc(OC)c2O)c1O.Cl.Cl | 11.5 | 37 | 10 | 95 | 56 | 72 | – | Active | 90 | – | <5
9 | COc1cc(/C=N/NC(=O)c2cc(C)n[nH]2)cc(-c2cc(/C=N/NC(=O)c3cc(C)n[nH]3)cc(OC)c2O)c1O | 29.1 | 99 | 71 | 107 | 14 | 40 | – | – | 105 | – | –
10 | COc1cc(/C=N/N=c2\[nH]ncc3ccccc23)cc(-c2cc(/C=N/N=c3/[nH]ncc4ccccc34)cc(OC)c2O)c1O.Cl.Cl | – | 56 | 8 | – | 52 | 99 | – | – | – | – | –
11 | COc1cc(/C=N/Nc2nc3ccccc3s2)cc(-c2cc(/C=N/Nc3nc4ccccc4s3)cc(OC)c2O)c1O | 27.7 | 19 | 7 | 90 | 58 | 91 | Active | Active | 78 | – | –
12 | COc1cc(C=O)cc(Oc2cc(C=O)cc(OC)c2O)c1O | 289 | 95 | 87 | 89 | 32 | 35 | – | – | 85 | – | –
13 | COc1cc(/C=N/Nc2nncc3ccccc23)cc(-c2cc(/C=N/Nc3nncc4ccccc34)cc(OC)c2O)c1O | 9.7 | – | – | 109 | – | – | Active | Active | 98 | – | –
14 | COc1cc(/C=N/NC(=O)OCc2ccccc2)cc(-c2cc(/C=N/NC(=O)OCc3ccccc3)cc(OC)c2O)c1O | 59.7 | 18 | 5 | 91 | 52 | 90 | Active | Active | 85 | – | –
